By IC50 is commonly meant the point on the concentration scale where inhibition reaches its midpoint. A low value points to greater potency in that assay. As usually defined, the EC90 is the concentration needed for an effect of 90%.

In test [1] the target is RNA-directed RNA polymerase (Hepacivirus hominis, UniProt O39930). The experiment in a line: Inhibitory activity against HCV delta 21 NS5B RNA polymerase by SPA assay. Further details: species or system Hepatitis C virus subtype 1b.
Test [2] concerns the target RNA-directed RNA polymerase (Hepacivirus hominis) (UniProt O39930). The experiment in a line: Inhibition of HCV RNA replication in Huh7 cells. Format: functional, cell-based. Conditions: Huh-7. The method in brief: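 Huh-7 subgenomic replicon cells were seeded at 3 × 10³/well in DMEM with 10% FCS, 1% NEAA and 1 mg/mL G418, and allowed 4 h to attach. Eleven 2.5-fold DMSO dilutions were added (final 10,000 to 1.0 nM) and cells incubated 40 h. Neo RNA was measured by TaqMan RT-PCR, normalised to cyclophilin against DMSO controls; n = 8 wells per dilution.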

RNA-directed RNA polymerase, sequence (O39930 whole entry): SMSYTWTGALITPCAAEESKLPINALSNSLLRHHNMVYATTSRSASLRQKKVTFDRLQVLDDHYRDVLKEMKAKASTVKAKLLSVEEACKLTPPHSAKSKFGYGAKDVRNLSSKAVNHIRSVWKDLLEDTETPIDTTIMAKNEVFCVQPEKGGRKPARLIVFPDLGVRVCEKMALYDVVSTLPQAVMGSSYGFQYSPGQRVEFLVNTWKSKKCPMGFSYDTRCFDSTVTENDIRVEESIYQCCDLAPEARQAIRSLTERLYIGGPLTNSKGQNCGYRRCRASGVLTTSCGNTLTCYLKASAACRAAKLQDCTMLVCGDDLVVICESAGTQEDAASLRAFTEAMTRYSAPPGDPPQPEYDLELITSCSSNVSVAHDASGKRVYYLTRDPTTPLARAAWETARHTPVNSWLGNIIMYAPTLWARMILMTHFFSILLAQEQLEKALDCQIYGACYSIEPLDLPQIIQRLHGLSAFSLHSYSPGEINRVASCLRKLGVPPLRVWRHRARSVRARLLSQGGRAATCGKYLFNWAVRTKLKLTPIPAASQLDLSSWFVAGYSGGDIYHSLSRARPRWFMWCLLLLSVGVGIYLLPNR
RNA-directed RNA polymerase (Hepacivirus hominis), sequence (O39930 1-591): as the sequence (O39930 whole entry) above

With `CC(C)(C)C(=O)Cn1c(=O)c(C2=NS(=O)(=O)c3ccccc3N2)c(O)c2cc(F)ccc21`, the IC50 in test [1] stood at 696 nM.

In turn, `CN(C)CCn1c(=O)c(C2=Nc3ccccc3S(=O)(=O)N2)c(O)c2ccccc21` gave an IC50 in test [1] greater than 10000 nM.

`Nc1ccc2c(c1)c(O)c(C1=NS(=O)(=O)c3ccccc3N1)c(=O)n2CCC1CC1`: the IC50 in test [1] worked out at 32 nM. In test [2], this compound came in with an EC90 of 593 nM.

For the compound `Cc1nc(Cn2c(=O)c(C3=Nc4ccccc4S(=O)(=O)N3)c(O)c3ccccc32)cs1`, half-maximal inhibition in test [1] (IC50) was put at 304 nM.

Turning to `CC(C)CCn1c(=O)c(C2=NS(=O)(=O)c3ccccc3N2)c(O)c2cc(C(=O)O)ccc21`, the IC50 in test [1] was found to be 1040 nM.

`CC1CC1Cn1c(=O)c(C2=Nc3ccccc3S(=O)(=O)N2)c(O)c2ccccc21` (stereo not given) displayed an IC50 in test [1] of 41 nM.

In test [1], `C[S+]([O-])CCn1c(=O)c(C2=NS(=O)(=O)c3ccccc3N2)c(O)c2ccccc21` (stereo not given) came in with a 50% inhibitory concentration (IC50) of 2540 nM.

Regarding `CCOC(=O)CCCn1c(=O)c(C2=NS(=O)(=O)c3ccccc3N2)c(O)c2ccccc21`, in test [1], the IC50 was greater than 10000 nM.

Compound `O=c1c(C2=NS(=O)(=O)c3ccccc3N2)c(O)c2ccccc2n1CCN1CCCC1` yielded a half-inhibitory concentration (IC50) in test [1] greater than 10000 nM.

On to `O=C(O)CCCn1c(=O)c(C2=Nc3ccccc3S(=O)(=O)N2)c(O)c2ccccc21`, for which, in test [1], the concentration for half-maximal inhibition (IC50) was greater than 10000 nM.

As for `CC(C)CCn1c(=O)c(C2=Nc3ccccc3S(=O)(=O)N2)c(O)c2cc(OCC#N)ccc21`, the IC50 in test [1] is 34 nM.

The compound `O=c1c(C2=Nc3ccccc3S(=O)(=O)N2)c(O)c2ccccc2n1CC1CCCCC1` yielded an IC50 in test [1] of 367 nM.

`CC(C)CCn1c(=O)c(C2=Nc3ccccc3S(=O)(=O)N2)c(O)c2ccc(Cl)cc21`: the half-inhibitory concentration (IC50) in test [1] is greater than 10000 nM.

Take `N#Cc1ccccc1Cn1c(=O)c(C2=Nc3ccccc3S(=O)(=O)N2)c(O)c2ccccc21`: the 50% inhibitory concentration (IC50) in test [1] worked out at 780 nM.

`O=c1c(C2=Nc3ccccc3S(=O)(=O)N2)c(O)c2ccccc2n1Cc1ccc([N+](=O)[O-])cc1`: the IC50 in test [1] turned out to be 2440 nM.

Turning to `O=c1c(C2=Nc3ccccc3S(=O)(=O)N2)c(O)c2ccccc2n1Cc1ccccc1[N+](=O)[O-]`, the IC50 in test [1] was greater than 10000 nM.

On to `CC(C)CCn1c(=O)c(C2=Nc3ccccc3S(=O)(=O)N2)c(O)c2cc(NC(=O)CN(C)C)ccc21`, for which, in test [1], 5810 nM corresponded to half-maximal inhibition (IC50).

As to `CC(C)CCn1c(=O)c(C2=Nc3ccccc3S(=O)(=O)N2)c(O)c2ccc(C(=O)O)cc21`, the IC50 in test [1] is greater than 10000 nM.

`CCOC(=O)c1ccc2c(O)c(C3=Nc4ccccc4S(=O)(=O)N3)c(=O)n(CCC(C)C)c2c1` displayed a half-maximal inhibitory concentration (IC50) in test [1] greater than 10000 nM.

Source of the values: ChEMBL document CHEMBL1148625, “3-(1,1-dioxo-2H-(1,2,4)-benzothiadiazin-3-yl)-4-hydroxy-2(1H)-quinolinones, potent inhibitors of hepatitis C virus RNA-dependent RNA polymerase” (J Med Chem, 2006).
